For assay [1], the system named is MIA PaCa-2. In words: Antiproliferative activity against human MIA PaCa-2 cells assessed as sensitizing activity by measuring combination index at ED75 measured after 3 days in presence of WEHI-539 by Prestoblue assay. Format: functional. Conditions: time 3 day. In short, it runs like this: (§1)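 MiaPaCa2 cells were treated for 3 days with the CDK9 degrader and a Bcl2-family inhibitor (ABT-263, ABT-199 or WEHI-539), singly and combined. Viability was read by PrestoBlue. Combination index values were calculated with CalcuSyn at effective doses ED50, ED75 and ED90.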

For assay [2], the target named is T1, Protein cereblon/Cyclin-dependent kinase 12 (Homo sapiens) (UniProt Q9NYV4+Q96SW2). In words: Protac activity at CDK12/CRBN in human HEK293 cells assessed as degradation of CDK12 at 1 uM measured upto 24 hrs by Western blot analysis. The format is cell-based. Conditions: time hrs <=24. The essentials: (§2)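 Time course in HEK293 cells at 1 μM degrader; lysates collected at indicated time points up to 24 h and probed by western blot for the various CDKs.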

In assay [3] the target is Protein cereblon/Cyclin-dependent kinase 5 (Homo sapiens) (UniProt Q00535+Q96SW2). The experiment in a line: Protac activity at CDK5/CRBN in human HEK293 cells assessed as degradation of CDK5 at 0.01 to 10 uM incubated for 24 hrs by Western blot analysis. Format: cell-based. The settings on record: dose 0.01-10 µM.
Assay [4] concerns the target Protein cereblon/Cyclin-dependent kinase 1 (Homo sapiens) (UniProt P06493+Q96SW2). In words: Protac activity at CDK1/CRBN in human HEK293 cells assessed as degradation of CDK1 at 1 uM incubated for 24 hrs in presence of MG132 by Western blot analysis. The format is cell-based. The essentials: (§3)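 HEK293 cells co-treated for 24 h with degrader and increasing concentrations of proteasome inhibitor MG132; lysates examined by western blot.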

In assay [5] the test system is MIA PaCa-2. In words: Antiproliferative activity against human MIA PaCa-2 cells assessed as sensitizing activity by measuring combination index at ED90 measured after 3 days in presence of WEHI-539 by Prestoblue assay. The format is functional. Conditions: time 3 day. The essentials: as §1
Assay [6] deals with T2, Protein cereblon/Cyclin-dependent kinase 2 (Homo sapiens) (UniProt P24941+Q96SW2). In words: Protac activity at CDK2/CRBN in human HEK293 cells assessed as degradation of CDK2 at 0.01 to 10 uM incubated for 24 hrs by Western blot analysis. The format is cell-based. Conditions: dose 0.01-10 µM. (In general: In western blotting, separated proteins are transferred to a membrane and probed.)

Assay [7] concerns the target Cyclin-dependent kinase 5 (Homo sapiens, UniProt Q00535). In words: Inhibition of CDK5 (unknown origin).
In assay [8] the target is T3, Protein cereblon/Cyclin-dependent kinase 7 (Homo sapiens) (UniProt P50613+Q96SW2). The experiment in a line: Protac activity at CDK7/CRBN in human HEK293 cells assessed as degradation of CDK7 at 1 uM measured upto 24 hrs by Western blot analysis. Conditions: time hrs <=24. Format: cell-based. In short, it runs like this: as §2
The target of assay [9] is T3, Protein cereblon/Cyclin-dependent kinase 7 (Homo sapiens). In words: Protac activity at CDK7/CRBN in human HEK293 cells assessed as degradation of CDK7 at 0.01 to 10 uM incubated for 24 hrs by Western blot analysis. The settings on record: dose 0.01-10 µM. Format: cell-based.
Assay [10] concerns the target Cyclin-dependent kinase 2 (Homo sapiens, UniProt P24941).
Assay [11] relates to MIA PaCa-2. In words: Antiproliferative activity against human MIA PaCa-2 cells assessed as sensitizing activity by measuring combination index at ED50 measured after 3 days in presence of WEHI-539 by Prestoblue assay. Format: functional. The settings on record: time 3 day. The essentials:
as §1

Assay [12] deals with T1, Protein cereblon/Cyclin-dependent kinase 12 (Homo sapiens). The experiment in a line: Protac activity at CDK12/CRBN in human HEK293 cells assessed as degradation of CDK12 at 1 uM incubated for 24 hrs in presence of MG132 by Western blot analysis. The format is cell-based. The essentials: as §3
For assay [13], the target named is CDK9/Cyclin K (Homo sapiens) (UniProt P50750+O75909). The experiment in a line: Protac activity at Cyclin K/CRBN in human HEK293 cells assessed as degradation of cyclin K at 0.01 to 10 uM incubated for 24 hrs by Western blot analysis. Conditions: dose 0.01-10 µM. Format: cell-based.
In assay [14] the test system is MIA PaCa-2. The experiment in a line: Antiproliferative activity against human MIA PaCa-2 cells assessed as sensitizing activity by measuring combination index at ED90 measured after 3 days in presence of ABT- 263 by Prestoblue assay. Format: functional. The settings on record: time 3 day. The essentials:
as §1

In assay [15] the test system is MIA PaCa-2. In words: Antiproliferative activity against human MIA PaCa-2 cells assessed as sensitizing activity by measuring combination index at ED75 measured after 3 days in presence of ABT- 199 by Prestoblue assay. The format is functional. The settings on record: time 3 day. The essentials:
as §1

The target of assay [16] is T2, Protein cereblon/Cyclin-dependent kinase 2 (Homo sapiens). In words: Protac activity at CDK2/CRBN in human HEK293 cells assessed as degradation of CDK2 at 1 uM measured upto 24 hrs by Western blot analysis. Format: cell-based. The settings on record: time hrs <=24. The essentials: as §2

Calls of active or inactive are those of the source. No cut-off for these calls is given here.

T3 sequence (P50613 whole entry, looked up): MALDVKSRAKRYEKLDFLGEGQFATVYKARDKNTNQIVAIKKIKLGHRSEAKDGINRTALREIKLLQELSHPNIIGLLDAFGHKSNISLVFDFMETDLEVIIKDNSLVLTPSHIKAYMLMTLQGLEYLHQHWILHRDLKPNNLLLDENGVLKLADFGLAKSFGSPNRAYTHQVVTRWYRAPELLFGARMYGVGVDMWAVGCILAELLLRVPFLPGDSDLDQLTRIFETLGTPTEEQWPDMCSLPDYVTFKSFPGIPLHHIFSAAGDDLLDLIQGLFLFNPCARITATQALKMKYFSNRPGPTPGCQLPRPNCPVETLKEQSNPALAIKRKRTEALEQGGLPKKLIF
T3 sequence (Q96SW2 whole entry, looked up): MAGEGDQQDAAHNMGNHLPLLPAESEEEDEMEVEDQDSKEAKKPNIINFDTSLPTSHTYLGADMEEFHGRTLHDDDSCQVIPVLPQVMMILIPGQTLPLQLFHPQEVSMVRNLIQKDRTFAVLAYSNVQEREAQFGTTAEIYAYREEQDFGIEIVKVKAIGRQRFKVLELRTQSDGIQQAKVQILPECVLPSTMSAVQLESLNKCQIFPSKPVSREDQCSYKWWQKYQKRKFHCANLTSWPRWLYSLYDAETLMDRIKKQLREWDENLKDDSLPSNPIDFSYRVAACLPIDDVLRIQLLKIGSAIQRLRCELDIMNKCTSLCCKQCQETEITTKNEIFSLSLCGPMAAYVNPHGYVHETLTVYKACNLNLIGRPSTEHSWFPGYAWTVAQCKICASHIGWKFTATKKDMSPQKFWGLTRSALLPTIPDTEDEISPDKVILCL
T1 sequence (Q96SW2 whole entry, looked up): as above
T1 sequence (Q9NYV4 whole entry, looked up): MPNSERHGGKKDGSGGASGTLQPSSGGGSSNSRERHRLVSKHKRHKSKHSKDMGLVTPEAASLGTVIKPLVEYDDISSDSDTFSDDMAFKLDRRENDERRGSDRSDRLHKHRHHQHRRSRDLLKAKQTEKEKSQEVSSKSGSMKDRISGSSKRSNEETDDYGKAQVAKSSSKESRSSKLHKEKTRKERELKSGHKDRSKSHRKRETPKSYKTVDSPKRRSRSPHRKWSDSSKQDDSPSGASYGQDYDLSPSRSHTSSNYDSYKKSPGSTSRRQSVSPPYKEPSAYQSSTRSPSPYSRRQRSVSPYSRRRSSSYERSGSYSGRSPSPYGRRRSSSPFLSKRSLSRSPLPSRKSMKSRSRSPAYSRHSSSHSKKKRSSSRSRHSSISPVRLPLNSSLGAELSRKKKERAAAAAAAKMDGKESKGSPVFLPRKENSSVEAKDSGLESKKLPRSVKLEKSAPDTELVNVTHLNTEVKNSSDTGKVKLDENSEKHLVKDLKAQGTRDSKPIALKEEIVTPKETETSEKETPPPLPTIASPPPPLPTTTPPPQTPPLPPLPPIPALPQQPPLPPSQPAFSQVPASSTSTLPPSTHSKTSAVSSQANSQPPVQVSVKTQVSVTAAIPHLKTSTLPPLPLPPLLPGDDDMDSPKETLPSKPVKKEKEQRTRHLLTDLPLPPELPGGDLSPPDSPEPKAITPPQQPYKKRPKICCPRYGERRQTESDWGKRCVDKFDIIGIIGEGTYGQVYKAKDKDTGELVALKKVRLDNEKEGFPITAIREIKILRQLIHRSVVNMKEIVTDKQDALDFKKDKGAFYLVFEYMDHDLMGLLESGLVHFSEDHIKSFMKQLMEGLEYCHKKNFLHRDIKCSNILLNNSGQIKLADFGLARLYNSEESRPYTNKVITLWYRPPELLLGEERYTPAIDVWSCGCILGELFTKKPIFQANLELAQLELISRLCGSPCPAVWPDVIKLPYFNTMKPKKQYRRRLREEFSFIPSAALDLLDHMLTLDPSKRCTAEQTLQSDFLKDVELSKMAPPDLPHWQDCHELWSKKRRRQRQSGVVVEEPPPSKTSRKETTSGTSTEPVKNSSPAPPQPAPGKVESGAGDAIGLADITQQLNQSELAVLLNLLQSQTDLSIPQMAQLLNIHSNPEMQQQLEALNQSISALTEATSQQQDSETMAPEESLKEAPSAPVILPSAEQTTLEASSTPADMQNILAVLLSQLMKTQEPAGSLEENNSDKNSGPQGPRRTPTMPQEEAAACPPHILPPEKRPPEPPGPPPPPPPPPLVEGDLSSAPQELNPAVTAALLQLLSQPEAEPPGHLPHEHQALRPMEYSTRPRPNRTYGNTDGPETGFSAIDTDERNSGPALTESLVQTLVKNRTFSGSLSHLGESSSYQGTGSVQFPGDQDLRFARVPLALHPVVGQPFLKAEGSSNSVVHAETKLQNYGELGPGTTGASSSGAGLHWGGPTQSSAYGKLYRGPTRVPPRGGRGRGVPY
Protein cereblon/Cyclin-dependent kinase 1 (Homo sapiens), sequence (P06493 whole entry, looked up): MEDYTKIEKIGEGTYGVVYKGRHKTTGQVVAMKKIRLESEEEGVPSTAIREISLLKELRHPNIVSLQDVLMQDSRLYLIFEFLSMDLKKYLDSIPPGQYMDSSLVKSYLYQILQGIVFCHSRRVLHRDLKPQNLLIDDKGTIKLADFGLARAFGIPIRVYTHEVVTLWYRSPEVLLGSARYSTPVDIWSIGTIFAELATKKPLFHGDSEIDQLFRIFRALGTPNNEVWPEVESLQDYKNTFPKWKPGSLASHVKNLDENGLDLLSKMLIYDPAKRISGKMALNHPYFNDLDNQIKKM
Protein cereblon/Cyclin-dependent kinase 1 (Homo sapiens), sequence (Q96SW2 whole entry, looked up): as the sequence (Q96SW2 whole entry, looked up) above
Cyclin-dependent kinase 5, sequence (Q00535 whole entry): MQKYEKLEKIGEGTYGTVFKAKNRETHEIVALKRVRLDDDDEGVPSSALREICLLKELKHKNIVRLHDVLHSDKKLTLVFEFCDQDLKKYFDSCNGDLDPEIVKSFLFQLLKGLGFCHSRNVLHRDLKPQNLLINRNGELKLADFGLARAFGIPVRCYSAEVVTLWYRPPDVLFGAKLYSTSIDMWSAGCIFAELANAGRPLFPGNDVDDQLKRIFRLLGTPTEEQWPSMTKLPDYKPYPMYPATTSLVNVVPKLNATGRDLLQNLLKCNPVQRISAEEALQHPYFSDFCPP
Protein cereblon/Cyclin-dependent kinase 5 (Homo sapiens), sequence (Q00535 whole entry, looked up): as the sequence (Q00535 whole entry) above
Protein cereblon/Cyclin-dependent kinase 5 (Homo sapiens), sequence (Q96SW2 whole entry, looked up): as the sequence (Q96SW2 whole entry, looked up) above

What is called IC50 is the point on the concentration scale where inhibition reaches its midpoint. Lower therefore signals higher potency. A word on the Kd: it is the equilibrium constant for the complex coming apart. A low value points to higher affinity. Take `O=C(CCCOc1ccc(CC(=O)Nc2cc(C3CCC3)[nH]n2)cc1)NCCCCNc1cccc2c1C(=O)N(C1CCC(=O)NC1=O)C2=O` (stereo unspecified): the CI with MIA PaCa-2 [1] worked out at 0.6; in the assay on MIA PaCa-2 [5], 0.35; in the assay on MIA PaCa-2 [11], 1; in the assay on MIA PaCa-2 [14], 0.1; with MIA PaCa-2 [15], 0.001. Further, the result in assay [2], in assay [3], in assay [4], in [6], in assay [8] and in assay [9] was inactive. In addition, the outcome in assay [12], in [13] and in assay [16] was inactive. This compound also yielded an IC50 in assay [7] of 7 nM. Besides, the Kd in assay [10] stood at 385 nM.

The record behind these values is ChEMBL document CHEMBL4819106, “Aminopyrazole based CDK9 PROTAC sensitizes pancreatic cancer cells to venetoclax” (Bioorg Med Chem Lett, 2021).
